Tests used:
Liver microsome [1] = experiment: Ratio of unbound intrinsic glucuronidation clearance in human liver microsomes in presence of 1% bovine serum albumin to unbound intrinsic glucuronidation clearance in human liver microsomes in absence of bovine serum albumin; format: ADME
In short: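 Ratio of mean unbound CLint,UGT in pooled human liver microsomes with 1% BSA to that without BSA. Both come from 1 μM depletion assays at 37°C in pH 7.1 phosphate buffer, with parent drug measured by LC-MS/MS. BSA runs were quenched in double-volume ice-cold acetonitrile. Each condition was corrected by its own equilibrium-dialysis fu,inc. n = 3, duplicates.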

[2] = Glucuronidation clearance in human liver microsomes in presence of bovine serum albumin; format: ADME
[3] = target: T1, UDP-glucuronosyltransferase 1A3 (Homo sapiens, UniProt P35503); experiment: Ratio of UGT1A3-mediated unbound intrinsic glucuronidation clearance in human kidney microsomes to UGT1A3-mediated unbound intrinsic glucuronidation clearance in human liver microsomes at 1 uM; format: ADME
T1 sequence (P35503 whole entry): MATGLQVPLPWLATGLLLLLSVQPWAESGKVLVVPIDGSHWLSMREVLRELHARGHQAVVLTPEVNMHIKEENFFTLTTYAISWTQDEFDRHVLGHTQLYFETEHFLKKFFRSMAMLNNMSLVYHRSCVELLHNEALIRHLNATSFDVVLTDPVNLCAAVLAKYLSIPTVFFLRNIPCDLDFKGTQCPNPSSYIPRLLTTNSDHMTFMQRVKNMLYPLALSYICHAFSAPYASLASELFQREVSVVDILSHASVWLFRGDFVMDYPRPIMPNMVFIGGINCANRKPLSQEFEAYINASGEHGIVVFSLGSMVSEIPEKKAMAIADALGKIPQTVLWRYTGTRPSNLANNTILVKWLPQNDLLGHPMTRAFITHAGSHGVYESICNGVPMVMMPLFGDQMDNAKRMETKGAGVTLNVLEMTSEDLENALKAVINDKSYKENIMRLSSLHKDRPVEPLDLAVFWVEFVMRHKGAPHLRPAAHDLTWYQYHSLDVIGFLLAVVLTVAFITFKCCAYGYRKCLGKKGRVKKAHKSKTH
In short: (§1)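 Ratios of mean unbound CLint,UGT, each scaled per g tissue, between pooled liver, kidney and intestinal microsomes. Values come from 1 μM substrate-depletion assays in pH 7.1 phosphate at 37°C, run with or without BSA (1% for acids, 2% for bases/neutral drugs). Corrected for nonspecific binding. Kidney and liver n = 3; intestine n = 1; each in duplicate.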

[4] = Unbound intrinsic glucuronidation clearance in human intestinal microsomes at 1 uM after 30 to 60 mins by LC-MS/MS analysis in presence of UDP-glucuronosyltransferase; format: ADME, Intestine, Microsome
In short: (§2)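 Alamethicin-activated pooled microsomes (HLM 150 donors; HKM 8; HIM 18). Drug at 1 μM final, preincubated 5 min at 37°C in 0.1 M phosphate pH 7.1 with 3.45 mM MgCl2, 1.15 mM EDTA, 115 μM saccharic acid lactone. Started with […] cofactor (5 mM final), 30–60 min. Cofactor-free controls. Parent depletion by LC-MS/MS, single-exponential k. Corrected by HLM-dialysis fu,inc. Duplicates; n=3 (HIM n=1).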

Liver microsome [5] = experiment: Unbound intrinsic glucuronidation clearance in human liver microsomes at 1 uM after 30 to 60 mins by LC-MS/MS analysis in presence of UDP-glucuronosyltransferase and 1% bovine serum albumin; format: ADME
Liver microsome [6] = experiment: Fraction metabolized glucuronidation in human liver microsomes in presence of UDP-glucuronosyltransferase; format: ADME
[7] = Fraction unbound in human plasma
[8] = Fraction unbound in human kidney microsomes at 1 uM after 30 to 60 mins by LC-MS/MS analysis; format: ADME
[9] = target: T1, UDP-glucuronosyltransferase 1A3; experiment: Drug metabolism in human intestinal microsomes assessed as UGT1A3-mediated unbound intrinsic glucuronidation clearance at 1 uM after 30 to 60 mins by LC-MS/MS analysis; format: ADME, Intestine
[10] = Fraction unbound in human intestinal microsomes at 1 uM after 30 to 60 mins by LC-MS/MS analysis; format: ADME, Intestine, Microsome
[11] = Unbound intrinsic glucuronidation clearance in human kidney microsomes at 1 uM after 30 to 60 mins by LC-MS/MS analysis in presence of UDP-glucuronosyltransferase; format: ADME, microsome; in short: as §2
[12] = target: T1, UDP-glucuronosyltransferase 1A3; experiment: Drug metabolism in human intestinal microsomes assessed as UGT1A3-mediated unbound intrinsic glucuronidation clearance at 1 uM after 30 to 60 mins by LC-MS/MS analysis in presence of 1% bovine serum albumin; format: ADME, Intestine
Liver microsome [13] = experiment: Fraction unbound in human liver microsomes at 1 uM after 30 to 60 mins by LC-MS/MS analysis in presence of 1% bovine serum albumin; format: ADME; details: microsomes, 1 µM
[14] = target: T1, UDP-glucuronosyltransferase 1A3; experiment: Ratio of UGT1A3-mediated unbound intrinsic glucuronidation clearance in human intestinal microsomes to UGT1A3-mediated unbound intrinsic glucuronidation clearance in human liver microsomes at 1 uM; format: ADME; in short: as §1
[15] = Glucuronidation clearance in human liver microsomes; format: ADME
[16] = target: T1, UDP-glucuronosyltransferase 1A3; experiment: Ratio of UGT1A3-mediated unbound intrinsic glucuronidation clearance in human kidney microsomes to UGT1A3-mediated unbound intrinsic glucuronidation clearance in human liver microsomes at 1 uM in presence of 1% bovine serum albumin; format: ADME; in short: as §1
[17] = Fraction unbound in human liver microsomes at 1 uM after 30 to 60 mins by LC-MS/MS analysis; format: ADME
[18] = target: T1, UDP-glucuronosyltransferase 1A3; experiment: Drug metabolism in human kidney microsomes assessed as UGT1A3-mediated unbound intrinsic glucuronidation clearance at 1 uM after 30 to 60 mins by LC-MS/MS analysis; format: ADME
In short: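 Pooled human kidney microsomes (8 donors), alamethicin-activated. […] Started with cofactor (5 mM in incubation) and run 30–60 min. Parent depletion measured by LC-MS/MS; single-exponential k; corrected by equilibrium-dialysis fu,inc. Duplicates, three occasions.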

[19] = target: T1, UDP-glucuronosyltransferase 1A3; experiment: Drug metabolism in human liver microsomes assessed as UGT1A3-mediated unbound intrinsic glucuronidation clearance at 1 uM after 30 to 60 mins by LC-MS/MS analysis in presence of 1% bovine serum albumin; format: ADME
[20] = Clearance in iv dosed human; format: ADME, organism-based; details: in vivo
[21] = target: T1, UDP-glucuronosyltransferase 1A3; experiment: Ratio of UGT1A3-mediated unbound intrinsic glucuronidation clearance in human kidney microsomes to UGT1A3-mediated unbound intrinsic glucuronidation clearance in human intestinal microsomes at 1 uM in presence of 1% bovine serum albumin; format: ADME; in short: as §1
[22] = target: T1, UDP-glucuronosyltransferase 1A3; experiment: Drug metabolism in human liver microsomes assessed as UGT1A3-mediated unbound intrinsic glucuronidation clearance at 1 uM after 30 to 60 mins by LC-MS/MS analysis; format: ADME
Liver microsome [23] = experiment: Fraction metabolized glucuronidation in human liver microsomes in presence of UDP-glucuronosyltransferase and bovine serum albumin; format: ADME
[24] = target: T1, UDP-glucuronosyltransferase 1A3; experiment: Ratio of UGT1A3-mediated unbound intrinsic glucuronidation clearance in human kidney microsomes to UGT1A3-mediated unbound intrinsic glucuronidation clearance in human intestinal microsomes at 1 uM; format: ADME; in short: as §1
[25] = target: T1, UDP-glucuronosyltransferase 1A3; experiment: Drug metabolism in human kidney microsomes assessed as UGT1A3-mediated unbound intrinsic glucuronidation clearance at 1 uM after 30 to 60 mins by LC-MS/MS analysis in presence of 1% bovine serum albumin; format: ADME
[26] = Unbound intrinsic glucuronidation clearance in human kidney microsomes at 1 uM after 30 to 60 mins by LC-MS/MS analysis in presence of UDP-glucuronosyltransferase and 1% bovine serum albumin; format: ADME, microsome
[27] = Ratio of unbound intrinsic glucuronidation clearance in human intestinal microsomes in presence of 1% bovine serum albumin to unbound intrinsic glucuronidation clearance in human intestinal microsomes in absence of bovine serum albumin; format: ADME, Intestine, Microsome
In short: (§3)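 Unbound intrinsic glucuronidation clearance measured by parent-drug depletion in intestinal or kidney microsomes, once with 1% BSA and once without, under otherwise matched conditions (1 μM drug, pH 7.1 phosphate, 5 mM cofactor, 37°C). Each value was corrected for fu,inc. The ratio is the mean clearance with BSA over the mean without.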

Liver microsome [28] = experiment: Unbound intrinsic glucuronidation clearance in human liver microsomes at 1 uM after 30 to 60 mins by LC-MS/MS analysis in presence of UDP-glucuronosyltransferase; format: ADME; in short: as §2
[29] = Ratio of unbound intrinsic glucuronidation clearance in human kidney microsomes in presence of 1% bovine serum albumin to unbound intrinsic glucuronidation clearance in human kidney microsomes in absence of bovine serum albumin; format: ADME, microsome; in short: as §3
[30] = target: T1, UDP-glucuronosyltransferase 1A3; experiment: Ratio of UGT1A3-mediated unbound intrinsic glucuronidation clearance in human intestinal microsomes to UGT1A3-mediated unbound intrinsic glucuronidation clearance in human liver microsomes at 1 uM in presence of 1% bovine serum albumin; format: ADME; in short: as §1
[31] = Unbound intrinsic glucuronidation clearance in human intestinal microsomes at 1 uM after 30 to 60 mins by LC-MS/MS analysis in presence of UDP-glucuronosyltransferase and 1% bovine serum albumin; format: ADME, Intestine, Microsome

- Ratio (Liver microsome [1]): 1.6
- CLhep predicted [2]: 9.93 mL/min/kg
- Ratio [3]: 0.04
- CL free [4]: 21.3 µL/min/mg
- CL free (Liver microsome [5]): 395 µL/min/mg
- Drug metabolism (Liver microsome [6]): 1
- fraction unbound [7]: 0.005
- fraction unbound at 1 µM [8]: 0.48
- CL free [9]: 0.438 mL/min/g
- fraction unbound at 1 µM [10]: 0.48
- CL free [11]: 9.72 µL/min/mg
- CL free [12]: 1.88 mL/min/g
- Fu (Liver microsome [13]): 0.07
- Ratio [14]: 0.142
- CLhep predicted [15]: 9.93 mL/min/kg
- Ratio [16]: 0.028
- fraction unbound at 1 µM [17]: 0.65
- CL free [18]: 0.124 mL/min/g
- CL free [19]: 15.8 mL/min/g
- clearance [20]: 12.3 mL/min/kg
- Ratio [21]: 0.233
- CL free [22]: 3.08 mL/min/g
- Drug metabolism (Liver microsome [23]): 1
- Ratio [24]: 0.284
- CL free [25]: 0.439 mL/min/g
- CL free [26]: 34.3 µL/min/mg
- Ratio [27]: 1.6
- CL free (Liver microsome [28]): 76.9 µL/min/mg
- Ratio [29]: 1.6
- Ratio [30]: 0.119
- CL free [31]: 91.4 µL/min/mg
Structure (SMILES): CCCc1nc2c(C)cc(-c3nc4ccccc4n3C)cc2n1Cc1ccc(-c2ccccc2C(=O)O)cc1
